We go through two compounds from PMC11152975 (International Journal of Pharmaceutics: X, 2024).

Where two headings read alike, the source gives them in different places. Where only a bound is given, the exact number is not on record here.

Data set [1] deals with MCF-7 human breast cancer cells. Kind of data set: In vitro cytotoxicity, MTT assay. As to conditions: read-out: mean IC50. It is filed as cell-based. The method, boiled down: (§1)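 Cells kept in phenol red-free DMEM with 10% FBS, L-glutamine and antibiotics at 37 °C, 5% CO2, then seeded in 96-well plates. They were exposed to a range of test compound concentrations (free drug in DMSO or micellar formulations) for 24, 48 or 72 h. Next, 0.5 mg/mL MTT for 2 h, absorbance read at 550 nm. Viability expressed as % of untreated control wells.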

Data set [2] concerns MDA-MB-231 human breast cancer cells. The experiment in a line: In vitro cytotoxicity, MTT assay. It counts as cell-based. As to conditions: read-out: mean IC50. The gist of the method: as §1
In general terms: Tetrazolium dyes change colour on reduction, which living cells bring about.

For data set [3] the following is noted: low solubility and low permeability; cited from earlier work.
Data set [4] concerns the target T1, bovine serum albumin (BSA) (Bos taurus, UniProt P02769). As to conditions: ref Liu et al., 2005; cited from earlier work.
For data set [5], the target named is T1, bovine serum albumin (BSA). The experiment in a line: Protein adsorption to micelles: incubation with BSA, DLS and TEM. It counts as physicochemical. The method, boiled down: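 Drug-loaded micelles were incubated with 45 mg/mL bovine serum albumin in 0.01 M PBS (pH 7.4) at 37 °C for 8 h, with BSA alone and micelles alone incubated in PBS as controls. Hydrodynamic size and polydispersity were read by DLS (n = 3, mean ± SD). For TEM, samples settled 20 s on carbon-coated grids and were negatively stained with 2% phosphotungstic acid in PBS, pH 7.0.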

T1 sequence (P02769 25-607): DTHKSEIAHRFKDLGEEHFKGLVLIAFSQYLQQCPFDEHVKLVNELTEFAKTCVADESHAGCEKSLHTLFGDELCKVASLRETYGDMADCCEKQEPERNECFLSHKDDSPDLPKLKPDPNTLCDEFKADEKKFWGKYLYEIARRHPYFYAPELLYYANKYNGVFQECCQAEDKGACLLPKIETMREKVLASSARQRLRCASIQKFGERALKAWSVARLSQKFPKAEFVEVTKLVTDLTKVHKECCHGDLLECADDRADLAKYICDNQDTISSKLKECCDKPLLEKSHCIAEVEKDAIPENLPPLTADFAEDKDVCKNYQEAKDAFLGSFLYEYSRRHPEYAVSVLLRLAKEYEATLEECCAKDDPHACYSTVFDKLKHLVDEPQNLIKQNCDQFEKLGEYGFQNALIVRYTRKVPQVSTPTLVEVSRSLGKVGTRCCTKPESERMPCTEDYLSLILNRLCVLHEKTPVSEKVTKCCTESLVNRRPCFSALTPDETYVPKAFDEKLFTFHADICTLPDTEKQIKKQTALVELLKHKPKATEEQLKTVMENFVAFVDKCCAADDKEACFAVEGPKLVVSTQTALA

What is called IC50 is the concentration needed to halve the response being measured. For `CC(=O)O[C@H]1C(=O)[C@@]2(C)[C@H]([C@H](OC(=O)c3ccccc3)[C@]3(O)C[C@H](OC(=O)[C@H](O)[C@@H](NC(=O)c4ccccc4)c4ccccc4)C(C)=C1C3(C)C)[C@]1(OC(C)=O)CO[C@@H]1C[C@@H]2O` [Free PTX (in DMSO), Paclitaxel], the IC50 in data set [1] (MCF7, 24 h) is greater than 1000 nM; in data set [1] (MCF7, 48 h) it was 384 nM; in data set [1] (MCF7, 72 h), 297 nM; in data set [2] (MDA-MB-231, 24 h), 21.6 nM; in data set [2] (MDA-MB-231, 48 h), 10.8 nM; in data set [2] (MDA-MB-231, 72 h), 9.7 nM. In data set [3], the “biopharmaceutical classification system (BCS) class” value is listed as “class IV”.

bovine serum albumin [BSA]: the hydrodynamic diameter in data set [4] is recorded as 7.9 ± 0.4 nm. In data set [5] (8-h incubation at 37 °C in 0.01 M PBS pH 7.4, sample alone), the “Size (hydrodynamic)” value was found to be 8.2 ± 0.1 nm. In addition, in data set [5] (8-h incubation at 37 °C in PBS, sample alone), the Polydispersity stood at 0.236 ± 0.019.
